Only a selection was taken, and hits are over-represented in it overall.
E-selectin induc: induces E-selectin expression in human endothelial cells. activation, % at 7.58 µM. P16581. 0.37% of 260,000 active. HUVEC E-selectin immunofluorescence imaging; normalized: neutral wells 0, TNF-alpha wells 100. AID 686992;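 active = mean E-selectin-positive cell signal at least 10% of the positive control, reached in at least 60% of replicates, without over 20% cell loss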
Target sequence (P16581 whole entry, looked up): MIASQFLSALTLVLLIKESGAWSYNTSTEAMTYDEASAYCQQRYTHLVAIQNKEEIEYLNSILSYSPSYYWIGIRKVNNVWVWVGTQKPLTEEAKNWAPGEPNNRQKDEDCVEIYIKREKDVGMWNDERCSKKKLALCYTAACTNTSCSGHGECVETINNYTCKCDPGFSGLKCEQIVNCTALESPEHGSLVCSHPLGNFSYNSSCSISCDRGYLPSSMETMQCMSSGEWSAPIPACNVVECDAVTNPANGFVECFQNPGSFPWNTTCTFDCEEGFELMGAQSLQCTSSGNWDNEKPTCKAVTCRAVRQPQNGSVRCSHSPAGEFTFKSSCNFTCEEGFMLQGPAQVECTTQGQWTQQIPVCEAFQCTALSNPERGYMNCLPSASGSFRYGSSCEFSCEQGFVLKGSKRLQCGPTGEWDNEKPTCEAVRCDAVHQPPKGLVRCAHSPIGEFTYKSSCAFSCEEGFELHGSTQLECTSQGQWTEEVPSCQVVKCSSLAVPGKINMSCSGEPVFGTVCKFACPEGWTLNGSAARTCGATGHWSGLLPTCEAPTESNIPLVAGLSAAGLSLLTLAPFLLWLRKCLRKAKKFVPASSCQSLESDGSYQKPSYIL
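Test system – human umbilical vein endothelial cells (HUVEC), E-selectin induction · Input – 3,000 HUVEC seeded per well · Buffer or medium – EGM-2, gelatin · Compound dosing – single-point compound dose · Detection – immunofluorescence imaging · Measure – percent E-selectin-positive cells · Controls – TNF-alpha high, DMSO low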
Xi reactivation: reactivates the inactive X chromosome in mouse fibroblasts | XiGFP mouse fibroblasts, % GFP-positive cells imaging, 3 d; cells co-treated with 5-aza-dC sensitizer; scaled so ellipticine positive control = 100% | activation, % at 7.58 µM | 0.055% of 360,000 active | AID 743238;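 active = mean normalized replicate activation at least 10% and every replicate at or above 10%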;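 also: 0% = median of on-plate neutral control wells and 100% = ellipticine 6 µM median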
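Schedule: 3 d treatment, 15 min room-temperature fixation; system: 68-5-11 XiGFP fibroblast line; buffer or medium: DMEM plus 5-aza-dC sensitizer; control set: ellipticine 6 µM positive control; compound: one concentration, pinned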
Starred values were filed as active, the others as inactive; ? = inconclusive; / = not tested or not shown.

SMILES	E-selectin induc	Xi reactivation
C[C@H](NC(=O)C[C@@H]1CC[C@@H]2[C@H](COc3ccc(NS(=O)(=O)c4ccc(Cl)cc4)cc3C(=O)N2C)O1)c1ccccc1	0	0
C/C(=N\NC(=O)c1cc(-c2ccc(C)s2)nc2ccccc12)c1cccnc1	/	0
C[C@@H]1CN([C@@H](C)CO)C(=O)c2cc(NC(=O)C3CC3)ccc2O[C@H]1CN(C)Cc1ccc(C(=O)Nc2ccccc2N)cc1	0	0
COc1cc(C=c2c3ccccc3n3c2cc(-c2ccccc2)[n+]3C)cc(OC)c1OC	139*	0
Cc1cc(NCc2ccccn2)n2ncc(-c3ccc(Cl)cc3)c2n1	0	0
C[C@@H]1CN([C@@H](C)CO)C(=O)Cc2cc(NS(=O)(=O)c3ccc(F)cc3)ccc2O[C@@H]1CN(C)S(=O)(=O)c1ccc(Cl)cc1	102*	0
CN(C)CCCN1C(=O)c2cccc3c(Br)ccc(c23)C1=O	/	0
COc1ccc(NC(=O)/C(C#N)=C\c2ccc(N3CCOCC3)o2)cc1	5	0
COc1cccc(CNC(=O)c2ccc(OC)c(S(=O)(=O)NC3CCCC3)c2)c1	1	0
COc1ccc(S(=O)(=O)N(C)C[C@@H]2Oc3c(NC(=O)c4ccncc4)cccc3C(=O)N([C@H](C)CO)C[C@@H]2C)cc1	-3	0
Cc1ccc(S(=O)(=O)N(C)C[C@@H]2Oc3ccc(NC(=O)NC4CCCCC4)cc3C(=O)N([C@H](C)CO)C[C@H]2C)cc1	1	0
Cc1cccc(NS(=O)(=O)c2csc(C(N)=O)c2)c1C	50*	0
N#Cc1ccc(-c2ccc(C3[C@@H]4CN(C(=O)c5ccc6c(c5)OCO6)C[C@H]3N4)cc2)cc1 (some centres undefined)	-1	0
Cc1cccc(CN(C)C[C@@H]2Oc3ncc(C#CCN(C)C)cc3C(=O)N([C@H](C)CO)C[C@@H]2C)c1	0	0
CC(C)NC(=O)N(C)C[C@H]1Oc2ccc(NC(=O)CCCN(C)C)cc2C(=O)N([C@H](C)CO)C[C@@H]1C	2	0
O=C(NCC[C@@H]1CC[C@@H](NS(=O)(=O)c2ccc(Cl)cc2)[C@H](CO)O1)Nc1ccc(F)cc1	1	0
CC=Cc1ccc2n(c1=O)C[C@@H]1[C@@H](CO)[C@H](C(=O)N3CCc4ccccc4C3)[C@H]2N1Cc1ccncc1 (mixture of isomers)	0	0
O=C(COC(=O)CCc1nc2ccccc2c(=O)[nH]1)NC(c1ccccc1)c1ccccc1	-1	0
O=c1c2ccccc2c(-c2n[nH]c(=S)o2)nn1Cc1ccccc1	/	0
CCOC(=O)c1c(NC(=O)COC(=O)c2nccnc2N)sc2c1CCC2	0	0
C[C@H]1CN([C@@H](C)CO)C(=O)c2cc(NC(=O)CCCN(C)C)ccc2O[C@H]1CN(C)S(=O)(=O)c1ccc(F)cc1	-1	-1
CN1c2ccc(C#Cc3cccnc3)cc2[C@@H]2[C@@H](CCN2C(=O)C2CCC2)[C@H]1CO	64*	0
C[C@@H](NC(=O)C[C@H]1CC[C@H](NC(=O)c2cccnc2)[C@@H](CO)O1)c1ccccc1	0	0
COc1ccc(CN(C)C[C@@H]2Oc3ccc(NC(=O)c4ccncc4)cc3C(=O)N([C@@H](C)CO)C[C@H]2C)cc1	56*	0
C[C@@H]1CN([C@H](C)CO)C(=O)Cc2cc(NC(=O)Nc3ccc(C(F)(F)F)cc3)ccc2O[C@@H]1CN(C)S(C)(=O)=O	/	-1
SMILES	E-selectin induc	Xi reactivation
CC1CN(S(=O)(=O)c2ccc(F)cc2)CN1C(=O)N1CCOCC1 (centres undefined)	/	0
COc1ccccc1NC(=S)N1CCCCCC1	65*	0
Cc1ccccc1CN(C)C[C@H]1OCc2cnnn2CCCC(=O)N([C@H](C)CO)C[C@H]1C	0	0
CCN1C(=O)/C(=C/C=C2/Sc3ccc4ccccc4c3N2CCO)SC1=S	34*	0
CCC(CO)[n+]1c(C)cc(/C=C2\Sc3ccccc3N2Cc2ccccc2)cc1C (centres undefined)	/	103*
C[C@H](CO)N1C[C@H](C)[C@H](CN(C)S(=O)(=O)c2ccc(Cl)cc2)Oc2ccc(NC(=O)Cc3ccccc3)cc2C1=O	36*	0
CCCNC(=O)C[C@@H]1C[C@@H]2c3cc(NS(=O)(=O)c4cccc(OC)c4)ccc3O[C@@H]2[C@H](CO)O1	-1	0
C[C@@H]1CN([C@@H](C)CO)C(=O)c2cc(C#CC3CC3)cnc2O[C@@H]1CN(C)C(=O)c1ccccc1	97*	0
COc1ccc(CN(C)C[C@@H]2Oc3c(NC(=O)NC4CCCCC4)cccc3C(=O)N([C@@H](C)CO)C[C@@H]2C)cc1	?	-1
CO[C@@H]1CN(C)C(=O)c2ccc(NC(=O)Nc3ccc(F)cc3)cc2OC[C@@H](C)N(C(=O)c2ccc(F)cc2)C[C@H]1C	44*	0
C[C@@H]1CN([C@H](C)CO)C(=O)c2cccc(NC(=O)Nc3ccc(F)cc3)c2O[C@@H]1CN(C)S(=O)(=O)c1cn(C)cn1	80*	0
Cc1cccc(NC(=O)Nc2ccccn2)c1C	12	0
C=CCn1c(=N)n(CC(=O)c2ccc(Br)s2)c2ccccc21	69*	0
CCNC(=O)C[C@H]1CC[C@H]2[C@@H](COC[C@H](O)CN2Cc2ccncc2)O1	0	0
CC(C)NC(=O)N(C)C[C@H]1Oc2ccc(NC(=O)NC3CCCCC3)cc2C(=O)N([C@@H](C)CO)C[C@@H]1C	1	0
O=C(N[C@H]1CC[C@@H](CCNC(=O)C2CC2)O[C@H]1CO)c1ccncc1	0	0
Cc1ccc(OCCC(=O)OCC(=O)Nc2ccc(C)c(S(=O)(=O)N3CCOCC3)c2)cc1	0	0
CC(=O)N[C@H]1CC[C@@H](CCNC(=O)C2CCCCC2)O[C@@H]1CO	0	-1
C[C@@H]1CN([C@H](C)CO)C(=O)c2cccc(NC(=O)C3CCOCC3)c2O[C@@H]1CN(C)Cc1ccc(Oc2ccccc2)cc1	380*	0
C[C@@H]1CN([C@H](C)CO)C(=O)c2cc(NS(=O)(=O)c3cn(C)cn3)ccc2O[C@@H]1CN(C)Cc1ccncc1	-4	0
CCCNC(=O)c1ccc2c(c1)CCN2S(C)(=O)=O	/	0
CC(=O)Nc1cc2c3c(cccc3c1)-c1ccccc1-2	0	100*
C[C@H]1CN([C@@H](C)CO)C(=O)c2cc(NS(=O)(=O)c3ccc(F)cc3)ccc2O[C@@H]1CN(C)CC1CC1	-3	0
C[C@@H]1CN([C@H](C)CO)C(=O)c2cc(NC(=O)Nc3ccc(C(F)(F)F)cc3)ccc2O[C@@H](C)CCCCO[C@@H]1CN(C)C(=O)Cc1ccccc1	1	0
Cc1cc(C)cc(NC(=O)Cc2ccc(NC3=NC4CS(=O)(=O)CC4S3)cc2)c1 (centres undefined)	51*	0
SMILES	E-selectin induc	Xi reactivation
C[C@@H]1CN([C@@H](C)CO)C(=O)c2cc(NS(=O)(=O)c3cn(C)cn3)ccc2O[C@H]1CN(C)C(=O)Nc1ccc(F)cc1	87*	0
CCCNC(=O)C[C@@H]1CC[C@@H]2[C@H](COC[C@@H](O)CN2C(=O)Nc2c(C)noc2C)O1	0	0
C[C@@H]1CN([C@@H](C)CO)C(=O)c2cc(-c3ccc(C(=O)N(C)C)cc3)cnc2O[C@H]1CN(C)C(=O)C1CC1	0	0
CCOC(=O)c1c(CC(C)C)csc1/N=C/C1C(=O)CCCC1=O	33*	0
O=C(O)CSc1ncccn1	0	53*
Cc1c(O)nc2ccccn2c1=O	71*	0
CCc1ccc(NC(=O)c2cc(C)nn2-c2ccccc2)cc1	7	0

Screening data as filed in PubChem BioAssay.
